APP 5'UTR act – APP 5'UTR luciferase reporter activation; hit rate 1% among 190,000; SH-SY5Y APP 5'UTR luciferase reporter, luminescence; zero percent = DMSO vehicle wells; activation, % at 2 µM;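 active = activation above a set limit, based on mean plus 3 SD of controls, cut at about 140% in these data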
NF-kB neuron act – NF-kB expression increase, human neuronal cells; NF-kB reporter expression; stronger effect = higher value; fold change at 12.5 µM; hit rate 1.6% among 190,000; AID 1239; in the data active = fold change above about 3.3
STAT1 act – STAT1 signaling activation. activation (% of control), % at 5.5 µM. hit rate 2.6% among 200,000. NIH 3T3 STAT1-luciferase reporter, IFN-gamma, luminescence; 100% = IFN-gamma alone, no compound;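 active = activation above the screen-wide mean activation plus 3 SD, cut at about 130% in these data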
STAT1 inh – reduces IFN-gamma driven STAT1 reporter signal. NIH 3T3 STAT1-luciferase reporter, luminescence. inhibition, % at 5.5 µM. hit rate 0.35% among 200,000. AID 920;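 active = inhibition above a set limit, the mean inhibition across all tested compounds plus 3 SD, cut at about 34% in these data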
STAT3 inh – reduces IL-6 driven STAT3 reporter signal. AID 862. inhibition, % at 5.5 µM. hit rate 0.89% among 190,000. U3A cells, IL-6 STAT3-luciferase reporter, luminescence; host cell line lacks STAT1;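 active = inhibition above the mean inhibition across all screened compounds plus 3 SD, cut at about 44% in these data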
STAT3 activator – STAT3 signaling activation | U3A cells, IL-6 STAT3-luciferase reporter, luminescence; 100% = signal with IL-6 EC80 alone | hit rate 0.91% among 190,000 | activation (% of control), % at 5.6 µM;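 active = activation above the screen-wide mean of compound activation plus 3 SD, cut at about 130% in these data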
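Material: human STAT1-deficient U3A cells with stable STAT3-luciferase reporter / Probe or stimulus: IL-6 stimulus at 33 ng/mL final / Schedule: 1 h compound pre-exposure, 6 h IL-6 stimulation, 37 °C / Technique: luminescence / Read-out basis: percent of IL-6-only median luminescence / Control set: IL-6-only high control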
Large screens that a line does not name were inactive. Rows were chosen to be rich in hits. Some 5.1% of all compounds tested hit in one or more screens of this group.

Cc1ccc(-c2n[nH]c(=S)n2/N=C/c2c(C)[nH]n(-c3ccccc3)c2=O)cc1	none
COc1ccc2c(c1)C(=O)[C@@H](O)[C@H](c1ccc(OC)c(Br)c1)O2	none
COc1ccc(-c2noc(Cc3ccccc3OC)n2)cc1	none
Cc1ccccc1C(=O)Nc1ccc(Br)cn1	NF-kB neuron act 3.8, STAT1 act 134
CCCc1nc2oc3cc(OC)ccc3c(=O)c2c(=O)n1Cc1ccco1	none
Cc1ccsc1C(=O)OCC(=O)Nc1sccc1C(N)=O	STAT1 act 132
Cc1ccc(S(=O)(=O)NC2CCCc3ccccc32)cc1C (configuration not stated)	none
Clc1ccc(N2CCN(c3cnc4ccccc4n3)CC2)cc1	none
Cc1nn(-c2ccccc2)c2sc(C(=O)O)cc12	none
Cn1c(=O)c(C(=O)c2ccccc2)nc2ccccc21	none
Clc1ccc(-c2nnc(-c3ccc(Br)o3)o2)c(Cl)c1	STAT1 act 138.9
O=C(COc1ccc([N+](=O)[O-])cc1)NNC(=O)c1cccs1	none
CC(=O)c1c(C)[nH]c(C(=O)Nc2nc(C)cs2)c1C	STAT1 inh 70, STAT3 inh 85
CCCNC(=O)C(=O)Nc1ccc(N(C)C)cc1	STAT1 act 137
CCCOC(=O)c1ccc(NC(=O)COC)cc1	none
CCC(=O)NC(=S)Nc1ccc2oc(-c3ccc(OC)cc3)nc2c1	APP 5'UTR act 137.2
O=C(Cn1cncn1)c1ccc(F)cc1F	none
O=C(CSc1ccc(Cl)cc1)Nc1cccc(-c2nc3ccccc3[nH]2)c1	none
CCN(CC)c1ccc(S(=O)(=O)N2CCOCC2)cc1NC(=O)CN1CCc2ccccc2C1	none
Cc1ccc(O)c(NC(=O)CCC2CCCCC2)c1	NF-kB neuron act 4.1
O=C(CSc1ccccc1)Nc1ccc(-c2nc3ccccc3[nH]2)cc1	STAT1 act 131
O=C(Nc1cccc(O)c1)c1cnn2cccnc12	none (no result: APP 5'UTR act)
O=C(Nc1ccc(N2CCCCC2)cc1)c1ccc2c(c1)OCCO2	APP 5'UTR act 135, NF-kB neuron act 3.8, STAT1 act 133
COc1ccc(NC(=O)CSc2nc3c([nH]c4ccccc43)c(=O)n2C)cc1	STAT3 activator 135
O=C(NCc1ccc(-c2nc3ccccc3s2)cc1)c1cc2ccccc2o1	none
CCOC(=O)c1nc(NNC(C)=O)sc1C	none
S=C(Nc1ccccc1)N1N=C(c2cccs2)CC1c1cccs1 (configuration not stated)	none
O=C(Nc1ccccn1)c1csc2c1CCCC2	NF-kB neuron act 3.91, STAT1 act 137.4
COc1ccc(Cc2noc(CN(C)CC3(N4CCOCC4)CCCCC3)n2)cc1OC	none
CC(NC(=O)C(c1ccccc1)c1ccccc1)C(=O)N1CCCCC1 (configuration not stated)	none
O=C(Nc1ccccc1N1CCCC1)c1ccc([N+](=O)[O-])cc1Cl	none
CCOC(=O)C(C)Sc1ccc2nnc(CCNS(=O)(=O)c3ccccc3)n2n1 (configuration not stated)	none
O=C(Nc1ccc(Cl)cc1)N1CCC(c2ccccc2)C1 (configuration not stated)	APP 5'UTR act 169, NF-kB neuron act 6.2, STAT1 act 146
N#CC(C#N)=C(Nc1ccc(F)cc1)SCc1cccc(F)c1	STAT1 inh 48.8, STAT3 inh 58.8
COc1cccc2cc(C(=O)c3ccccc3)oc12	STAT1 act 137.0
Nc1nc(-c2ccco2)nn1S(=O)(=O)c1ccc(Cl)cc1	none
O=C(NN(c1ccccc1)c1ccccc1)c1ccc([N+](=O)[O-])o1	NF-kB neuron act 3.55
CN(C)c1cccc(-c2nnc(SCCCC#N)o2)c1	APP 5'UTR act 154
Cc1cccc(C(=O)Oc2ccc(/C=N/O)cc2)c1	APP 5'UTR act 149.0, STAT1 act 135.2
Cc1ccc(C[n+]2cccc(-c3ccccc3)c2)c(C)c1	none
O=C(CNC(=O)c1ccccc1Cl)OCC(=O)N1CCc2ccccc21	STAT1 act 134
O=[N+]([O-])c1ccc(S(=O)(=O)NCCc2ccncc2)cc1	none
Cc1ccc(OCc2ccc(C(=O)N3CCOCC3)cc2)cc1C	STAT1 act 141.7 (no result: APP 5'UTR act)
CC1Oc2ccccc2C=C1/C=N/NC(=O)c1ccccc1 (configuration not stated)	STAT1 act 133
O=[N+]([O-])c1cccc(-c2nc(-c3ccccc3)no2)c1	NF-kB neuron act 3.8, STAT1 act 138, STAT3 activator 140
